BAP1 inh: inhibitors of BAP1 deubiquitinase, primary screen, biochemical, Ub-AMC fluorescence, kinetic; Ubiquitin carboxyl-terminal hydrolase BAP1 (Homo sapiens), Q92560; recombinant BAP1, Ub-AMC hydrolysis fluorescence kinetic; active compounds read low; calls only at 20 µM; 72,000 compounds, 0.48% hits; AID 436, 2006;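 active = activity remaining at or below 50% of control, provided the compound also passes the data quality filters; inactive = the rest, including low values that fail the filters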;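 note: 100% = DMSO wells rate and 0% = substrate alone blank rate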
Ecoli WT expand: growth inhibitors of wild-type E. coli, primary screen, strain BW25113, expanded library, OD600; 98,000 compounds, 0.15% hits; AID 710, 2007; growth inhibition, % at 100 µM; OD600 absorbance;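 active = growth inhibition above about 50% at one test dose, limit read from the data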;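 note: growth measured after 20 h incubation at 37 °C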
tolC growth inh: growth inhibitors of E. coli tolC mutant, primary screen, strain BW25113 ΔtolC::kan, 384-well; OD615; AID 573, 2007; 65,000 compounds, 2.2% hits; growth inhibition, % at 10 µM (by protocol);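 active = growth inhibition at or above a cutoff equal to the mean over every tested compound plus 3 SD, cut at about 60% in these data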;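 note: growth measured after 20 h incubation at 37 °C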
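test system = E. coli BW25113 ΔtolC::kan bacteria | medium = LB with kanamycin 50 µg/mL | signal = OD at 615 nm | schedule = 37 °C, 20 h exposure | evaluation = % inhibition of E. coli growth | compound dosing = one dose of 10 µM final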
M1 antagonist: antagonists of rat M1 muscarinic receptor. Muscarinic acetylcholine receptor M1 (Rattus norvegicus), P08482. B-score at 10 µM. 64,000 compounds, 3.4% hits. AID 628, 2007. CHO-M1 cells, Fluo-4 calcium, ACh EC80 antagonist mode; active compounds read low;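 active = calcium fluorescence response, raw or row-and-column corrected B-score, differing from the plate sample mean either way at a set confidence level, mostly lower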
Target sequence (P08482 whole entry, looked up): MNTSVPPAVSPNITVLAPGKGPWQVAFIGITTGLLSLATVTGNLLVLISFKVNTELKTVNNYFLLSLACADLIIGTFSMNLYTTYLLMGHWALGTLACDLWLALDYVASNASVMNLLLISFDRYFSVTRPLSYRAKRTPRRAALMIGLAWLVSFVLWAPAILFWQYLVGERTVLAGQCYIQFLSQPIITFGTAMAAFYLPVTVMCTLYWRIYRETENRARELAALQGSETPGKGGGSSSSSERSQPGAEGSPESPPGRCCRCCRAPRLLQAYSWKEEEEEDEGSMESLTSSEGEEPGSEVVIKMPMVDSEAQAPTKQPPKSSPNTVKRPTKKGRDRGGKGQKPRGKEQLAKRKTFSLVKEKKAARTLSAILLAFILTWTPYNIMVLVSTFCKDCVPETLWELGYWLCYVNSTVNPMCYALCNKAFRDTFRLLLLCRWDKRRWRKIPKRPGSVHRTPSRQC
M1 agonist: M1 muscarinic receptor agonists, primary screen, CHO-M1 cells, Fluo-4 calcium, agonist mode. 64,000 compounds, 3% hits. AID 626, 2007. Fluo-4 calcium fluorescence; active compounds read high. Muscarinic acetylcholine receptor M1. B-score at 10 µM;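 active = fluorescence rise, raw or as B-score row- and column-corrected plate score, outside the 99.7% band of its plate's samples, either direction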
Hsp90 inh: tumor Hsp90 inhibitors, primary screen, cell lysate, fluorescence polarization, NCI-N417 lysate. Heat shock protein HSP 90-alpha (Homo sapiens), P07900. Cy3B-geldanamycin FP displacement. 64,000 compounds, 0.35% hits. inhibition, % at 30 µM. AID 429, 2006;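 active = inhibition above 50%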;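 note: 0% = tracer plus lysate wells and 100% = tracer alone without lysate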
M1 ag confirm: rat M1 muscarinic receptor agonists, confirmation, CHO-M1 cells, Fluo-4 calcium, duplicate retest. shares compounds with M1 agonist. Fluo-4 calcium fluorescence, agonist mode; actives lie on both sides. fluorescence change (max-min) at 10 µM. 1,700 compounds, 19% hits;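 active = fluorescence change differs from the solvent-only DMSO control mean at a set confidence level in both duplicate runs; inconclusive = differs from solvent-only control mean in just one of two runs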;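 note: an EC20 dose of acetylcholine follows compound addition during the same imaging run; raw fluorescence intensity difference in instrument units with no normalization to controls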
M4 ag counter: agonist activity at rat M4 receptor, confirmation, counter-screen for M1 allosteric modulator project, cell-based, agonist mode; shares compounds with M1 agonist; CHO M4/Gqi5 cells, Fluo-4 calcium fluorescence; actives lie on both sides; fluorescence change (max-min) at 10 µM; 1,700 compounds, 9% hits;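 active = fluorescence change differing from the plate's solvent-only control wells at 99.7% confidence in both duplicates, whether higher or lower; inconclusive = differs from solvent controls in only one of two duplicates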
Active calls of the source: *; i = inactive; ? = inconclusive; · = no result shown. An excerpt weighted towards active compounds, which were near 5.1% of everything screened.

SMILES	BAP1 inh	Ecoli WT expand	tolC growth inh	M1 antagonist	M1 agonist	Hsp90 inh	M1 ag confirm	M4 ag counter
CCOc1ccc(N2C(=O)C(N3C(=O)c4ccccc4C3=O)C2c2cc(OC)c(OC)c(OC)c2)cc1 (stereo not given)	i	·	·	·	·	·	·	·
O=C(CCCn1c(=O)[nH]c2ccccc2c1=O)N1CCN(c2ccccn2)CC1	i	·	-1	0.83	-0.29	-1	·	·
O=C(O)c1ccccc1S(=O)(=O)c1ccccc1CO	i	-5	-18	-0.0056	8*	1	-12	-45
CCCCCCOC(=O)C1=C(C)NC(=O)NC1c1ccc(Br)cc1 (stereo not given)	i	·	·	·	·	·	·	·
Nc1nc2n(n1)C(c1cccc(Br)c1)CC(c1ccccc1)N2 (stereo not given)	i	4	-7	-0.64	0.0057	-2	·	·
Cn1c(C(=O)Nc2ccc3c(c2)OCCO3)cc2c(=O)n(C)c3ccccc3c21	i	0	38	-0.19	4.6*	-2	3.7	-11
N#CC(c1nc2ccccc2nc1N1CCCC1)S(=O)(=O)c1ccccc1 (stereo not given)	·	10	18	-0.23	4*	·	36	34
CCOC(=O)N1CCN(CC(O)COCc2ccccc2)CC1 (stereo not given)	·	10	·	·	·	·	·	·
O=C1SC(SCc2ccccc2)=N/C1=C\c1ccco1	·	-1	1	-0.48	4.7	-12	·	·
Cc1ccc(C(=O)Nc2cccc(-c3cnc4ccccc4n3)c2)cc1	·	-9	·	·	·	·	·	·
COc1ccc(OC)c(NS(=O)(=O)c2cc(OC)ccc2OC)c1	i	3	3	0.0021	-0.49	11	·	·
CC(C)Oc1ccccc1C1Nc2ccccc2NC2=C1C(=O)CC(c1ccccc1)C2 (stereo not given)	i	·	·	·	·	·	·	·
Cc1ccc(OC(C)c2nnc(N)s2)cc1Cl (stereo not given)	i	7	7	-0.092	2.5*	3	-20*	-58
CCOP(=O)(c1ccc(N(C)C)cc1)C(O)c1c(Cl)cccc1Cl (stereo not given)	i	-1	-11	0.59	8*	-6	?	-53
O=C(Cn1cnc2c(oc3ccccc32)c1=O)N1CCCc2ccccc21	i	2	6	1	1.4	-4	·	·
Cc1ccc(OCC(=O)Nc2ccc(C(C)C)cc2)cc1C	i	·	·	·	·	·	·	·
CCOC(=O)Cc1csc(SCC(=O)c2c(N)n(CC(C)C)c(=O)n(C)c2=O)n1	i	-3	-15	-2.9*	8.9*	-3	-2.6	14
CCOc1cc2[nH]c(=O)n(CC3CCC(C(=O)NC4CCCCC4)CC3)c(=O)c2cc1OCC (stereo not given)	i	·	-7	0.34	-0.98	-5	·	·
C=C(C)CN1CCN(c2c(CCC#N)c(C)c(C#N)c3nc4ccccc4n23)CC1	·	-3	0	0.065	5.7*	-4	7.4	0.77
Cc1cc(C)cc(Oc2ccc(-c3cnc4ccccc4n3)cc2[N+](=O)[O-])c1	i	·	·	·	·	·	·	·
COc1ccc(N2C(=O)c3cccc4c(Cl)ccc(c34)C2=O)cc1	i	·	·	·	·	·	·	·
N#CC1=C(SCc2ccccc2)NC(=O)CC1c1ccco1 (stereo not given)	i	-3	9	-0.46	4.3*	-9	-8.3	?
CCn1c(SCC(=O)Nc2ccc3c(c2)c2ccccc2n3CC)nnc1-c1cnccn1	·	2	40	0.61	-0.29	-7	·	·
OCC1OC(Nc2cccc3ccccc23)C(O)C(O)C1O (stereo not given)	i	·	·	·	·	·	·	·
CC1(C)Cc2nc3sc4c(N(CCO)CCO)ncnc4c3cc2CO1	i	-7	8	0.006	2.8*	-5	?	-46
CCOC(=O)N1CCN(CC(=O)N2c3ccccc3CC2C)CC1 (stereo not given)	i	0	-22	0.4	3.3*	1	-13	-26
COc1cccc(-c2cc(C(F)(F)F)nc(N3CCC(C)CC3)n2)c1	·	-3	2	·	·	·	·	·

Screening data: PubChem BioAssay, several laboratories
